Laboratory results from ChEMBL document CHEMBL1128589, “Novel benzo[b]quinolizinium cations as uncompetitive N-methyl-D-aspartic acid (NMDA) antagonists: the relationship between log D and agonist independent (closed) NMDA channel block” (J Med Chem, 1995).

Key:
[1] = biological target: Glutamate NMDA receptor; assay: Affinity against 3[H]TCP binding to N-methyl-D-aspartate glutamate receptor in rat brain membranes; assay type: cell membranes
[2] = logD value was determined; assay type: physicochemical; settings: octanol/water
[3] = pKa value was determined; assay type: physicochemical
[4] = Inhibitory activity against NMDA closed channel block; assay type: functional
Outline: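 Oocytes (stage V-VI, defolliculated with 0.2% collagenase) were held 48-72 h at 18-22 °C in ND96 and superfused at ~4 mL/min. Controls were two 100 µM NMDA pulses 15 min apart. Cells then sat 30 min in 10 µM 7-chlorokynurenate plus inhibitor, were washed 1-2 min and retested with 100 µM NMDA. 100 µM kainate served as internal control. One application per cell.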

[5] = Inhibitory activity against NMDA open channel block; assay type: functional
Outline: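 Superfused oocytes got a single inhibitor application per cell during NMDA response. Current at 300 s was normalized to the initial NMDA current. Inhibition = (mean control (NMDA alone) − test)/control × 100%.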

[6] = Ratio (closed/open) was determined; assay type: functional
Outline: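 Oocytes injected with forebrain-derived RNA and held 48–72 h at 18–22 °C, then superfused. Open block: current 300 s after NMDA plus inhibitor, normalised to initial NMDA current, expressed as % of NMDA-alone controls, one application per cell. Closed block: 30 min inhibitor with 10 µM 7-chlorokynurenate, 1–2 min wash, then 100 µM NMDA, with 100 µM kainate as internal control. Ratio = closed/open IC50.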

| Structure (SMILES) | Ki [1] | logD [2] | pKa [3] | IC50 [4] | IC50 [5] | Ratio [6] |
| --- | --- | --- | --- | --- | --- | --- |
| Oc1cc(O)c2c(c1)C1CC(c3ccoc3)(c3ccoc3)C2c2cccc[n+]21 (racemic) | 0.125 µM |  |  |  |  |  |
| O=C(O)c1ccc2c(c1)C1c3cccc[n+]3C2CC1(c1ccoc1)c1ccoc1 (racemic) | > 10 µM | 1.76 |  |  |  |  |
| c1ccc(C2(N3CCCCC3)CCCCC2)cc1 [PHENCYCLIDINE] |  |  | 9.97 | 0.45 µM | 0.27 µM | 1.7 |
| c1ccc2c(c1)C1CC(c3ccoc3)(c3ccoc3)C2c2c3ccccc3cc[n+]21 (racemic) | 0.019 µM |  |  |  |  |  |
| N#CC12CC(c3ccoc3)(c3ccoc3)C(c3ccccc31)c1cccc[n+]12 (racemic) | 0.01 µM |  |  |  |  |  |
| Oc1cccc2[n+]1C1CC(c3ccoc3)(c3ccoc3)C2c2ccccc21 (racemic) | 3.78 µM |  |  |  |  |  |
| COc1cc(OC)c2c(c1)C1CC(c3ccoc3)(c3ccoc3)C2c2cccc[n+]21 (racemic) | 3.79 µM |  |  |  |  |  |
| COc1c(Cl)ccc2c1C1c3cccc[n+]3C2CC1(c1ccoc1)c1ccoc1 (racemic) | 0.064 µM |  |  |  |  |  |
| Fc1ccc2c(c1)C1c3cccc[n+]3C2CC1(c1ccoc1)c1ccoc1 (racemic) | 0.0036 µM | 0.75 |  |  |  |  |
| c1ccc(C2(c3ccccc3)CC3c4ccccc4C2c2cccc[n+]23)cc1 (racemic) |  | -2.54 | 11.7 | 18.1 µM | 0.032 µM | 564 |
| c1ccc2c(c1)C1CC(c3ccoc3)(c3ccoc3)C2c2cccc[n+]21 (racemic) | 0.002 µM |  |  |  |  |  |
| Brc1ccc(Br)c2c1C1CC(c3ccoc3)(c3ccoc3)C2c2cccc[n+]21 (racemic) | 0.345 µM |  |  |  |  |  |
| Clc1cccc2[n+]1C1CC(c3ccoc3)(c3ccoc3)C2c2ccccc21 (racemic) | 0.633 µM |  |  |  |  |  |
| Oc1cccc2c1C1c3cccc[n+]3C2CC1(c1ccoc1)c1ccoc1 (racemic) | 0.0018 µM | -0.81 | 8.6 | 3.86 µM | 0.00913 µM | 422 |
| Oc1c(Cl)ccc2c1C1c3cccc[n+]3C2CC1(c1ccoc1)c1ccoc1 (racemic) | 0.024 µM | -0.99 |  |  |  |  |
| Oc1ccc2[n+](c1)C1CC(c3ccoc3)(c3ccoc3)C2c2ccccc21 (racemic) | 1.53 µM |  |  |  |  |  |
| Oc1ccc2c(c1)C1c3cccc[n+]3C2CC1(c1ccoc1)c1ccoc1 (racemic) | 0.0021 µM | 0.32 | 8.8 | 1.03 µM | 0.0073 µM | 142 |
| Oc1ccc2c(c1)C1CC(c3ccoc3)(c3ccoc3)C2c2cccc[n+]21 (racemic) | 0.029 µM |  |  |  |  |  |
| Oc1ccc[n+]2c1C1c3ccccc3C2CC1(c1ccoc1)c1ccoc1 (racemic) | 0.294 µM | 1.66 | 4.88 | 24.8 µM | 0.557 µM | 44.6 |
| COc1ccc[n+]2c1C1c3ccccc3C2CC1(c1ccoc1)c1ccoc1 (racemic) | 0.019 µM |  |  |  |  |  |
| Oc1cccc2c1C1c3cccc[n+]3C2CC1(c1ccccc1)c1ccccc1 (racemic) | 0.012 µM | 1.75 |  |  |  |  |
| OCc1cccc2c1C1c3cccc[n+]3C2CC1(c1ccoc1)c1ccoc1 (racemic) | 0.159 µM |  |  |  |  |  |
| CCCCCCCCOc1cccc2c1C1c3cccc[n+]3C2CC1(c1ccoc1)c1ccoc1 (racemic) | 3.38 µM |  |  |  |  |  |
| COc1cccc2c1C1c3cccc[n+]3C2CC1(c1ccoc1)c1ccoc1 (racemic) | 0.006 µM | -3.66 |  |  |  |  |
| O=S(=O)([O-])c1cccc2c1C1c3cccc[n+]3C2CC1(c1ccoc1)c1ccoc1 (racemic) | > 10 µM |  |  |  |  |  |
| C[C@]12N[C@H](Cc3ccccc31)c1ccccc12 [DIZOCILPINE] |  |  | 5.81 | 0.04 µM | 0.023 µM | 1.6 |
| CCOC1(OCC)C2c3ccccc3C([n+]3ccccc32)C1(C)C (racemic) |  |  | 12.2 | 14.2 µM | 0.027 µM | 527 |
| CC12CC(c3ccoc3)(c3ccoc3)C(c3ccccc31)c1cccc[n+]12 (racemic) | 0.0012 µM |  |  |  |  |  |
| COC(=O)C12CC(c3ccoc3)(c3ccoc3)C(c3ccccc31)c1cccc[n+]12 (racemic) | 0.039 µM |  |  |  |  |  |
